Experiments:
[1] = target: Sodium channel protein type 2 subunit alpha (Homo sapiens) (UniProt Q99250); experiment: Inhibition of human voltage-gated sodium channel 1.2 expressed in HEK293 cells at 100 nM by […]; type: cell-based
In short: (§1)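 HEK293 cells stably expressing hNav1.2, grown in DMEM/F12 with 10% FBS and G418 at 37 °C. Whole-cell patch clamp at 20–22 °C with ≥75% series resistance compensation. Currents evoked by a 25 ms step from –60 to +10 mV every 15 s. Compound was diluted from DMSO stock into perfusion, ≤0.1% DMSO final, applied after a 3 min control until steady state. Reported as percent block, mean ± SEM.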

Rattus norvegicus = species on record: Rattus norvegicus; experiment: Displacement of [3H]batrachotoxin from neurotoxin site 2 of voltage-gated sodium channel in rat forebrain tissue at 10 uM after 60 mins
In short: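 Rat forebrain membranes (10 mg tissue/well) incubated with [3H]-BTX (30–60 Ci/mmol) in 50 mM HEPES pH 7.4 with 130 mM choline chloride, 37 °C, 60 min; test at 10 μM. Stopped by rapid vacuum filtration onto glass fiber filters; bound radioactivity counted against control and expressed as percent displacement. Aconitine (1 μM) positive control.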

[2] = target: Sodium channel protein type 2 subunit alpha (Homo sapiens) (UniProt Q99250); experiment: Inhibition of human voltage-gated sodium channel 1.2 expressed in HEK293 cells at 1 uM by […]; type: cell-based; in short: as §1
[3] = target: Sodium channel protein type 2 subunit alpha (Homo sapiens) (UniProt Q99250); experiment: Inhibition of human voltage-gated sodium channel 1.2 expressed in human HEK293 cells at 10 uM by […]; type: cell-based; in short: as §1

Chain of Sodium channel protein type 2 subunit alpha (Homo sapiens) (Q99250 whole entry, looked up, the tested form may be a part): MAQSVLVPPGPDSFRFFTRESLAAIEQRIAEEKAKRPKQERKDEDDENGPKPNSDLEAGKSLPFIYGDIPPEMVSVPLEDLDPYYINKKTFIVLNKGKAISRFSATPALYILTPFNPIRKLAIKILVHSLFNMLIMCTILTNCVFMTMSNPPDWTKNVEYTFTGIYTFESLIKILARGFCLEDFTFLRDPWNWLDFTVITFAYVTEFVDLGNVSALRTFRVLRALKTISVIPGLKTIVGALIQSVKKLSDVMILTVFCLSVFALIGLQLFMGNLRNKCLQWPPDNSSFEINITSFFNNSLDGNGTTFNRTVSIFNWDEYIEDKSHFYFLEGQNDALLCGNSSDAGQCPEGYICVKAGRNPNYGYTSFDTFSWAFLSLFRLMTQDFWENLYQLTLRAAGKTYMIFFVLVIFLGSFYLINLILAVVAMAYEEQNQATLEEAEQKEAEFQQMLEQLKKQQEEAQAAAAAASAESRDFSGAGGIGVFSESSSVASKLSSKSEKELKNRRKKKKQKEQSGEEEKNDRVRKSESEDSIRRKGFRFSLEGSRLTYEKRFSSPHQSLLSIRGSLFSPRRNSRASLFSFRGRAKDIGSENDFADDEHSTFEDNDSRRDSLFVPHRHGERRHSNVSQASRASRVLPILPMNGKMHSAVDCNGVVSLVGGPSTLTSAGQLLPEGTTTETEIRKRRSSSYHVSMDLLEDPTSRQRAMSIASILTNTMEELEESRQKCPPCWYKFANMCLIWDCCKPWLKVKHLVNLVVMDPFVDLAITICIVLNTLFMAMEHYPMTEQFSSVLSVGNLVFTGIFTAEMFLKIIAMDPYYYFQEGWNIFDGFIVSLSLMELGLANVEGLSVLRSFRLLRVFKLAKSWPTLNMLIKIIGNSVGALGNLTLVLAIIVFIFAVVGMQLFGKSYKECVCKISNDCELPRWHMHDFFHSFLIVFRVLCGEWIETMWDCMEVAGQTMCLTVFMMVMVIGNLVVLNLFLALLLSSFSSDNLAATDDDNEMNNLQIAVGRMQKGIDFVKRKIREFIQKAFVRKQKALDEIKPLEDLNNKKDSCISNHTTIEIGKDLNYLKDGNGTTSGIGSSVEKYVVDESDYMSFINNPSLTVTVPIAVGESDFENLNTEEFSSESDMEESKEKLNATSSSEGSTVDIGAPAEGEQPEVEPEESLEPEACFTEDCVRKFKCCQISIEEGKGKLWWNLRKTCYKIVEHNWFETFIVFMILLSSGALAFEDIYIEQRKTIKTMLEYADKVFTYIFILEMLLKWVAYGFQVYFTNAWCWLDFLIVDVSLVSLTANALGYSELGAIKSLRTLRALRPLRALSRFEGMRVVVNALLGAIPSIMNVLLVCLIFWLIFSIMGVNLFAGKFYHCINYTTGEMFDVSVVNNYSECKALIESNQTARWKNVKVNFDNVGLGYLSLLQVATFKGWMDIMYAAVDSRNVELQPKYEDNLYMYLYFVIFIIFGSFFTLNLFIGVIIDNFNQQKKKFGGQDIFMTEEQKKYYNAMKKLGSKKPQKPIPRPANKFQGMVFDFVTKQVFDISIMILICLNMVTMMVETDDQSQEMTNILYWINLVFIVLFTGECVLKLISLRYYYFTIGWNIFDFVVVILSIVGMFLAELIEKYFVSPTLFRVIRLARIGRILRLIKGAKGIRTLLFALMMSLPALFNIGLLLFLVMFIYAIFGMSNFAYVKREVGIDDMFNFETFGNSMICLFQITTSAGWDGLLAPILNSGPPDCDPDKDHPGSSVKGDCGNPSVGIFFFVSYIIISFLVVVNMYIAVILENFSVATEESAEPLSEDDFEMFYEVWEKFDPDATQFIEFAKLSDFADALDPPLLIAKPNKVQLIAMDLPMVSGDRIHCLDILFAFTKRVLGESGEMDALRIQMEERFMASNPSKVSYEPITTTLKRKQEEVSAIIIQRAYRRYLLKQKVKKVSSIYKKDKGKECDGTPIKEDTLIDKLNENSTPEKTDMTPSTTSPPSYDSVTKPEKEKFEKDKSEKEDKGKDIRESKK

Structure (SMILES) | inhibition [1] [%] | Activity (Rattus norvegicus) [%] | inhibition [2] [%] | inhibition [3] [%]
CCCCCCC[C@H](C/C=C/CCC(=O)NCCc1c[nH]c2ccccc12)OC | 28.8 | 20.3 | 80.7 | –
CCCCCCC[C@@H](C/C=C/CCC(=O)NCCc1c[nH]c2ccccc12)OC | 17.2 | 29 | 87.8 | 100
O=C1NC(=O)C(c2ccccc2)(c2ccccc2)N1 | – | 19.8 | < 10 | 10
CCCCCCCC(C/C=C/CCC(=O)O)OC (racemic) | – | 7.35 | – | –
CCCCCCC[C@H](C/C=C/CCC(=O)NCCc1ccccc1)OC | < 10 | 13.8 | 58.7 | –
CCCCCCC[C@@H](C/C=C/CCC(=O)NCCc1ccccc1)OC | 15.5 | 15.9 | 74.4 | 94.4
CCCCCCC[C@H](C/C=C/CCC(=O)O)OC | – | 11.9 | – | –
CCCCCCCC(C/C=C/CCC(=O)NCCc1ccccc1)OC (racemic) | < 10 | 15.7 | 49.7 | 90.2
CCCCCCCC(C/C=C/CCC(=O)NCCc1c[nH]c2ccccc12)OC (racemic) | 24.3 | 36 | 88.4 | 100
CCCCCCC[C@@H](C/C=C/CCC(=O)O)OC | – | 7.77 | – | –

— ChEMBL document CHEMBL1806446, “Synthesis and evaluation of hermitamides A and B as human voltage-gated sodium channel blockers” (Bioorg Med Chem, 2011)
